Experimental data: article PMC3933949 (Bioorganic & medicinal chemistry, 2012)
“And” between values parts separate entries of the source, which are not always exact repeats. Equal entries are not always repeated. Blank lines part the entries; values can stand above or below the compound they belong to.

What was measured:
[1] = target: T1, recombinant human aromatase (CYP19) (Homo sapiens, UniProt P11511); assay: Fluorescence-based aromatase activity assay; assay type: biochemical; conditions: for increase in inhibition potency compared to model compound 1a: ratio of aromatase IC50 values versus 1a; for aromatase inhibition (in words): recombinant human aromatase, fluorescence assay
T1 sequence (P11511 1-503): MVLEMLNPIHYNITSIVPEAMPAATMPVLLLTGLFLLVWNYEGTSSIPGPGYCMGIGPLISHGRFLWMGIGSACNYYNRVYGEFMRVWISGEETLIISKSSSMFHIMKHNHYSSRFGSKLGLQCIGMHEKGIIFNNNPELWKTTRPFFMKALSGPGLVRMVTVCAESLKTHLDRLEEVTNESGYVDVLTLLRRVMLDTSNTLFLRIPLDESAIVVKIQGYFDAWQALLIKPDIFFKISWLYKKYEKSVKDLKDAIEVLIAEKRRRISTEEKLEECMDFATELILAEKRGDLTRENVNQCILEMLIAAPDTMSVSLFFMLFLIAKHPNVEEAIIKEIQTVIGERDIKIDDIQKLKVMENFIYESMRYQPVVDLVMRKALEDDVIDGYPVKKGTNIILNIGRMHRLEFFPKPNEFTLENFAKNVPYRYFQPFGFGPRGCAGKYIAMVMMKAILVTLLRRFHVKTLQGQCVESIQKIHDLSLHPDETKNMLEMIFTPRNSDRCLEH
Method in brief: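 Baculovirus/insect-cell-expressed human aromatase with P450 reductase; 3-fold serial dilutions from acetonitrile stocks, preincubated 10 min at 37 °C with NADPH-regenerating cofactor mix (pH 7.5). Enzyme/MFC solution (pH 7.4) was added, then 30 min at 37 °C, Tris stop, fluorescence ex 409/em 530 nm. Interfering compounds: DBF substrate, 2 h, NaOH stop.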

[2] = test system: aromatase; conditions: cited from earlier work; for aromatase inhibition of naturally occurring isoflavones (in words): literature background

increase in inhibition potency compared to model compound 1a [1]: fivefold
SMILES: O=C1c2ccccc2OCC1c1cccnc1 (stereo not shown) [Compound 3b, 3-(Pyridin-3-yl)chroman-4-one]

aromatase inhibition (in words) [1]: reduced the binding affinity
SMILES: CC(C)(C)c1ccc2c(c1)C(=O)C(c1ccccc1)CO2 (stereo not shown) [Compound 4d, 6-tert-Butyl-3-phenylchroman-4-one]

SMILES: O=C1c2ccccc2OCC1c1cc2ccccc2c2ccccc12 (stereo not shown) [Compound 1j, 3-(Phenanthren-9-yl)chroman-4-one]
aromatase inhibition (in words) [1]: no significant inhibition

SMILES: COc1cc2c(=O)c(-c3ccc(O)cc3)coc2cc1O [glycitein]
aromatase inhibition of naturally occurring isoflavones (in words) [2]: either inactive or weak inhibitors

increase in inhibition potency compared to model compound 1a [1]: threefold
SMILES: COc1cc(OC)cc(C2COc3ccccc3C2=O)c1 (stereo not shown) [Compound 2g, 3-(3,5-Dimethoxyphenyl)chroman-4-one]

increase in inhibition potency compared to model compound 1a [1]: 12 fold
SMILES: O=C1c2ccccc2OCC1c1ccc(Oc2ccccc2)cc1 (stereo not shown) [Compound 1h, 3-(4-Phenoxyphenyl)chroman-4-one]

SMILES: O=c1c(-c2ccc(O)cc2)coc2cc(O)cc(O)c12 [genistein]
aromatase inhibition of naturally occurring isoflavones (in words) [2]: either inactive or weak inhibitors

SMILES: O=c1c(-c2ccccc2)coc2ccccc12 [isoflavone, 3-phenylbenzopyrone]
aromatase inhibition of scaffold (in words) ([2]; ref 20b): inactive

SMILES: O=C1c2ccccc2OCC1c1ccc(O)c(O)c1 (stereo not shown) [3′,4′-dihydroxyisoflavanone]
IC50 ([2]; aromatase, isoflavanone compounds, ref 20b): 200 µM and ≥ 200 µM

SMILES: O=C1c2ccccc2OCC1c1ccsc1 (stereo not shown) [Compound 3a, 3-(Thiophen-3-yl)chroman-4-one]
aromatase inhibition (in words) [1]: did not exhibit a significant increase in potency

aromatase inhibition (in words) [1]: Enhanced inhibitory effects
SMILES: O=C1c2cc(Cl)ccc2OCC1c1ccccc1 (stereo not shown) [Compound 4b, 6-Chloro-3-phenylchroman-4-one]

aromatase inhibition (in words) [1]: no significant inhibition
SMILES: O=C1c2ccccc2OCC1c1ccc(-c2ccccc2)cc1 (stereo not shown) [Compound 1i, 3-(Biphenyl-4-yl)chroman-4-one]

SMILES: O=c1c(-c2ccc(O)cc2)coc2cc(O)ccc12 [daidzein]
aromatase inhibition of naturally occurring isoflavones (in words) [2]: either inactive or weak inhibitors
